Test [1] deals with Ovis aries. Nature of the test: Increase in total plasma LH level in anoestrus Ile-de-France ewe at 1 nmol, iv by radioimmunoassay. The format is functional. The essentials:
(§1)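 Intact acyclic anoestrous Ile-de-France ewes (3–5 y, 55–70 kg), jugular catheter placed the day before. Single iv bolus of 1–15 nmol/ewe. Basal LH taken every 10 min for 30 min, then every 10 min for 2 h, every 20 min for 4 h, then hourly. Plasma LH by RIA (1051-CY-LH standard, sensitivity 0.1 ng/mL). Peak, duration and AUC derived; mean ± SEM, N = 4–6.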

Test [2] concerns Ovis aries. Put plainly: Increase in peak plasma LH level in anoestrus Ile-de-France ewe at 1 nmol, iv by radioimmunoassay (reference value: 0.3 +/- 0.09 ng/ml). The format is functional. The procedure, abridged: as §1
Test [3] has as its system Ovis aries. Put plainly: Increase in peak plasma LH level in anoestrus Ile-de-France ewe at 15 nmol, iv by radioimmunoassay (reference value: 0.3 +/- 0.15 ng/ml). The format is functional. The procedure, abridged:
as §1

The test system of test [4] is Ovis aries. Nature of the test: Increase in peak plasma LH level in anoestrus Ile-de-France ewe at 15 nmol, iv by radioimmunoassay relative to untreated control. The format is functional. The essentials:
as §1

In test [5] the test system is Ovis aries. Nature of the test: Increase in peak plasma LH level in anoestrus Ile-de-France ewe at 5 nmol, iv by radioimmunoassay relative to untreated control. The format is functional. The essentials: as §1
For test [6], the species on record is Homo sapiens. Nature of the test: Selectivity index, ratio of EC50 for human NPFF1R to EC50 for human wild-type KISS1R.
Test [7] relates to Ovis aries. Put plainly: Increase in total plasma LH level in anoestrus Ile-de-France ewe at 15 nmol, iv by radioimmunoassay. The format is functional. The essentials: as §1
The subject of test [8] is Ovis aries. Nature of the test: Increase in FSH level in anoestrus Ile-de-France ewe at 15 nmol, iv by radioimmunoassay. The format is functional, organism-based. The essentials:
(§2)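 Intact acyclic anoestrous Ile-de-France ewes (3–5 y, 55–70 kg), jugular catheter placed the day before. Single iv bolus. Basal sampled every 10 min for 30 min, then every 10 min for 2 h, every 20 min for 4 h, then hourly. Plasma FSH measured by RIA with Tucker reagents (sensitivity 0.1 ng/mL), AUC computed; mean ± SEM, N = 4–6.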

The subject of test [9] is Ovis aries. Put plainly: Increase in time duration of increase of plasma LH level in anoestrus Ile-de-France ewe at 15 nmol, iv by radioimmunoassay. In kind it is functional. The procedure, abridged:
as §1

Test [10] concerns Ovis aries. Nature of the test: Increase in time duration of increase of plasma LH level in anoestrus Ile-de-France ewe at 1 to 15 nmol, iv by radioimmunoassay. The format is functional, organism-based. The procedure, abridged: as §1
Test [11] deals with KiSS-1 receptor (Homo sapiens, UniProt Q969F8). Put plainly: Agonist activity at human wild-type KISS1R expressed in HEK293 cells assessed as induction of intracellular Ca2+ mobilization after 30 mins by Fluo4 NW Ca2+ assay. In kind it is functional, cell-based. The essentials:
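HEK293 stably expressing HA-tagged wild-type human KISS1R, plated 40 000 cells/well 48 h prior. Loaded with Fluo4 NW dye 30 min at 37 °C plus 30 min at rt. Basal read 5× at 7 s intervals, compound added (final 1 pM–1 μM), Ca2+ followed 7 min. Mean basal subtracted, AUC plotted against concentration, sigmoid fit gives EC50. Nontransfected HEK293 served as control.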
For orientation: A change in cytosolic calcium serves as a functional read-out for many receptors and channels.

The test system of test [12] is Ovis aries. Put plainly: Increase in total plasma LH level in anoestrus Ile-de-France ewe at 1 to 15 nmol, iv by radioimmunoassay. In kind it is functional, organism-based. The procedure, abridged:
as §1

The test system of test [13] is Ovis aries. Put plainly: Increase in FSH level in anoestrus Ile-de-France ewe at 1 nmol, iv by radioimmunoassay. In kind it is functional, organism-based. The essentials:
as §2

Test [14] deals with Neuropeptide FF receptor 1 (Homo sapiens, UniProt Q9GZQ6). Nature of the test: Agonist activity at human NPFF1R expressed in CHO cells assessed as effect on forskolin-induced cAMP accumulation after 15 mins by luminescence based assay. The format is functional, cell-based. The procedure, abridged:
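CHO cells stably expressing hNPFF1R (Gαi-coupled), transfected with GloSensor; seeded 30 000 cells/well 24 h before, PBS-washed twice, loaded with GloSensor cAMP reagent 2 h. Compound added, luminescence read 15 min, then 300 nM forskolin + 0.25 mM IBMX added and read a further 120 min. Signal AUC plotted against concentration, sigmoid fit for EC50.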
In general terms: cAMP levels reflect the balance of adenylyl cyclase and phosphodiesterase activity.

In test [15] the test system is Ovis aries. Put plainly: Increase in FSH level in anoestrus Ile-de-France ewe at 5 nmol, iv by radioimmunoassay. The format is functional, organism-based. The procedure, abridged: as §2
The subject of test [16] is Ovis aries. Put plainly: Increase in maximal amplitude of plasma LH level in anoestrus Ile-de-France ewe at 1 to 15 nmol, iv by radioimmunoassay. In kind it is functional, organism-based. The essentials: as §1
Test [17] relates to Ovis aries. Put plainly: Increase in peak plasma LH level in anoestrus Ile-de-France ewe at 5 nmol, iv by radioimmunoassay (reference value: 0.2 +/- 0.09 ng/ml). The format is functional. The procedure, abridged: as §1

The source made the active and inactive calls. The calls are words filed in the database; no cut-off is given here. *1 amine or outer side, *2 acyl side, *3 side chain or, on linkers, in order; H or OH if unused. Where a SMILES comes first, the peptide text is derived from it. Side-chain parts run from the residue outwards. [ ]: non-standard residue; d: D form. The star is where a group is joined. Glyψ(1,4-Tz)Leu = CC(C)C[C@@H](C(=O)[*:2])n1cc(CN[*:1])nn1; γGlu = O=C(O)[C@H](CCC(=O)[*:2])N[*:1]; Palmitoyl = CCCCCCCCCCCCCCCC(=O)*

KiSS-1 receptor, sequence (Q969F8 whole entry): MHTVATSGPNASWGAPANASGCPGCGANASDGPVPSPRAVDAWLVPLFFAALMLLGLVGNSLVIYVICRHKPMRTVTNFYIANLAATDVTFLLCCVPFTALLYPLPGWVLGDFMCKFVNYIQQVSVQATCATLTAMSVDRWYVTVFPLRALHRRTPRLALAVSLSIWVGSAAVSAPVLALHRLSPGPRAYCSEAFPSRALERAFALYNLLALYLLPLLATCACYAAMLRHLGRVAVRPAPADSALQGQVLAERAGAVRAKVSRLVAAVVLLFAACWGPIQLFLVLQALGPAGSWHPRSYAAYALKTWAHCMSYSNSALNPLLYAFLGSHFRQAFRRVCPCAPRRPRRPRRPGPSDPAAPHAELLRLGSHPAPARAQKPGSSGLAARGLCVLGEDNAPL
Neuropeptide FF receptor 1, sequence (Q9GZQ6 whole entry): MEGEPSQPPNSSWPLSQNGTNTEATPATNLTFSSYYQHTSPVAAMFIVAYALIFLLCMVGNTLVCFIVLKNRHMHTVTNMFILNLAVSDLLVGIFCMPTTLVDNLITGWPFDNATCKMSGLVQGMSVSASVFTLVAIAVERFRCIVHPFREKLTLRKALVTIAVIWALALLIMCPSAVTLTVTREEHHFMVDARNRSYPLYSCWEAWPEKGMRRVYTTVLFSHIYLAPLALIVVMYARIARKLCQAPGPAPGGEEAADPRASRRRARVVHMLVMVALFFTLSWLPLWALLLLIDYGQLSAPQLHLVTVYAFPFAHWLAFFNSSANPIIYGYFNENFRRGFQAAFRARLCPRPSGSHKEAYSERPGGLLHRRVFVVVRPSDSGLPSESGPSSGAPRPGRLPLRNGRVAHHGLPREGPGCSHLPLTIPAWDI

In the case of `CCCCCCCCCCCCCCCC(=O)N[C@@H](CCC(=O)NCCCC[C@H](NC(=O)[C@H](Cc1ccc(O)cc1)NC(C)=O)C(=O)N[C@@H](Cc1c[nH]c2ccccc12)C(=O)N[C@@H](CC(N)=O)C(=O)N[C@@H](CO)C(=O)N[C@@H](Cc1ccccc1)C(=O)NCc1cn([C@@H](CC(C)C)C(=O)N[C@@H](CCCNC(=N)N)C(=O)N[C@@H](Cc2ccc(O)cc2)C(N)=O)nn1)C(=O)O` (Ac-YK([γGlu-Palmitoyl])WNSF[Glyψ(1,4-Tz)Leu]RY-NH2), the Activity is 274 ng·min/mL in test [1]; 1.1 ng/mL in test [2]; 13.3 ng/mL in test [3]; 2400 ng·min/mL in [7]; “Dose-dependent effect” in [10]; “Dose-dependent effect” in test [12]. For the same compound, the Activity entry is “Dose-dependent effect” in test [16] and 5.3 ng/mL in [17]. The “fold change (FC)” value in [4] worked out at 40; in test [5], 25. For the same compound, in [6], the Ratio EC50 was greater than 100. Also, the outcome in [8] was Active. Further, in test [9], the Time was greater than 9 h. The EC50 in test [11] came out at 1.6 nM; in test [14], 222 nM. The result in test [13] and in [15] was inactive.

In general, EC50 refers to the concentration at which the effect is half-maximal.
